Source: ChEMBL document CHEMBL1122426, “Radioiodine-labeled N,N-dimethyl-N'-(2-hydroxy-3-alkyl-5-iodobenzyl)-1,3-propanediamines for brain perfusion imaging” (J Med Chem, 1983)

What was measured:
Rattus norvegicus [1] = assay: Biodistribution of I-125 labeled compound in rat heart, 2 min after intravenous injection. value expressed in average % dose per organ; value may range from 3.03 to 3.55; type: ADME, organism-based; conditions: in vivo
Rattus norvegicus [2] = assay: Biodistribution of I-125 labeled compound in rat brain to blood ratio, 1 hr after intravenous injection. value expressed in % dose per gram ratio; type: ADME, organism-based
How it was run: (§1)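 Rats given I-125 diamine iv; tissue activity at 2 min or 1 h compared with diluted injected-dose aliquots. % dose per gram approximated as % dose per organ divided by mean organ weight (brain 1.65 g; blood 18 g). Ratio taken from the per-gram values.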

Rattus norvegicus [3] = organism: Rattus norvegicus; assay: Effect of specific activity of compound on biodistribution in rats lungs 1 hr after injection at the dose of 6.25 mg value expressed in average % dose per organ; value may range from 2.70 to 7.70; type: ADME, organism-based, Lung; conditions: in vivo
How it was run: (§2)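 Rats received an intravenous injection of the I-125 labeled diamine with added unlabeled carrier (6.25, 2.5, 0.25 or 0.025 mg per dose). At 1 h, organs were counted. Percent dose per organ came from comparing tissue radioactivity with diluted aliquots of the injected dose. Values are the average and range of 3 rats. Brain/blood ratio was taken from % dose per gram, calculated using mean organ weights (brain 1.65 g; blood 18 g).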

Rattus norvegicus [4] = organism: Rattus norvegicus; assay: Effect of specific activity of compound on biodistribution in rats liver 1 hr after injection at the dose of 0.25 mg value expressed in average % dose per organ; value may range from 8.01 to 9.52; type: ADME, organism-based; conditions: in vivo; how it was run: as §2
[5] = Biodistribution of [125I]- compound in a monkey muscle. 1 hr after intravenous injection. the value expressed in%dose/organ; conditions: simiiformes, in vivo
[6] = The protein binding ability of compound was expressed in Percent free; type: ADME; conditions: read-out: % free
How it was run: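 Binding to pooled human serum was measured by equilibrium dialysis. 0.4 mL serum and 0.4 mL 0.15 M phosphate buffer, pH 7.4, were separated by a membrane, and 0.025 μCi radiolabeled diamine was added on the buffer side. Cells were rotated at 37 °C for 18 h, and aliquots from both sides were weighed and counted. % free = buffer/serum radioactivity concentration ratio × 100. The membrane was also counted.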

Rattus norvegicus [7] = assay: Biodistribution of I-125 labeled compound in rat blood, 1 hr after intravenous injection. value expressed in average % dose per organ; value may range from 0.92 to 1.31; type: ADME, organism-based; conditions: in vivo
Rattus norvegicus [8] = organism: Rattus norvegicus; assay: Effect of specific activity of compound on biodistribution in rats brain to blood ratio after injection at the dose of 0.025 mg value expressed in % dose per gram ratio; type: ADME, organism-based; how it was run: as §2
Rattus norvegicus [9] = organism: Rattus norvegicus; assay: Effect of specific activity of compound on biodistribution in rats brain 1 hr after injection at the dose of 2.5 mg value expressed in average % dose per organ; value may range from 2.13 to 2.36; type: ADME, organism-based; conditions: in vivo; how it was run: as §2
[10] = Biodistribution of [125I]- compound in a monkey muscle. 1 hr after intravenous injection. the value expressed in %dose/gram; conditions: simiiformes, in vivo
Rattus norvegicus [11] = assay: Biodistribution of I-125 labeled compound in rat heart, 1 hr after intravenous injection. value expressed in average % dose per organ; value may range from 0.97 to 1.26; type: ADME, organism-based; conditions: in vivo
Rattus norvegicus [12] = assay: Biodistribution of I-125 labeled compound in rat brain, 2 min after intravenous injection. value expressed in average % dose per organ; value may range from 1.71 to 1.95; type: ADME, organism-based; conditions: in vivo
Rattus norvegicus [13] = assay: Biodistribution of I-125 labeled compound in rat brain, 1 hr after intravenous injection. value expressed in average % dose per organ; value may range from 1.71 to 2.54; type: ADME, organism-based; conditions: in vivo
Rattus norvegicus [14] = organism: Rattus norvegicus; assay: Effect of specific activity of compound on biodistribution in rats brain to blood ratio 1 hr after injection at the dose of 0.25 mg value expressed in % dose per gram ratio; type: ADME, organism-based; how it was run: as §2
Rattus norvegicus [15] = organism: Rattus norvegicus; assay: Effect of specific activity of compound on biodistribution in rats thyroid 1 hr after injection at the dose of 6.25 mg value expressed in average % dose per organ; value may range from 0.09 to 0.11; type: ADME, organism-based, Thyroid gland; conditions: in vivo; how it was run: as §2
[16] = Biodistribution of [125I]- compound in a monkey brain to blood ratio 1 hr after intravenous injection. the value expressed in %dose/gram; conditions: simiiformes, in vivo
[17] = Biodistribution of [125I]- compound in a monkey kidneys. 1 hr after intravenous injection. the value expressed in%dose/organ; conditions: simiiformes, in vivo
Rattus norvegicus [18] = organism: Rattus norvegicus; assay: Effect of specific activity of compound on biodistribution in rats blood 1 hr after injection at the dose of 6.25 mg value expressed in average % dose per organ; value may range from 0.55 to 0.64; type: ADME, organism-based; conditions: in vivo; how it was run: as §2
[19] = Biodistribution of [125I]- compound in a monkey heart. 1 hr after intravenous injection. the value expressed in %dose/gram; conditions: simiiformes, in vivo
[20] = Biodistribution of […] compound in a monkey bone. 1 hr after intravenous injection. the value expressed in %dose/organ; type: ADME, organism-based, Bone element; conditions: simiiformes, in vivo
How it was run: (§3)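 Monkey sedated with ketamine and anesthetized with nembutal, then given ~100 μCi [125I] label (~7 mCi/mg) intravenously. Killed 1 h later by nembutal overdose. Organs dissected, weighed and counted. % dose per organ found against diluted injected-dose aliquots; % dose per gram also reported; brain/blood from per-gram values. Single animal.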

Rattus norvegicus [21] = organism: Rattus norvegicus; assay: Effect of specific activity of compound on biodistribution in rats heart 1 hr after injection at the dose of 2.5 mg value expressed in average % dose per organ; value may range from 0.34 to 0.42; type: ADME, organism-based; conditions: in vivo; how it was run: as §2
Rattus norvegicus [22] = organism: Rattus norvegicus; assay: Effect of specific activity of compound on biodistribution in rats heart after injection at the dose of 0.025 mg value expressed in average % dose per organ; value may range from 0.98 to 1.02; type: ADME, organism-based; conditions: in vivo; how it was run: as §2
Rattus norvegicus [23] = assay: Biodistribution of I-125 labeled compound in rat thyroid, 2 min after intravenous injection. value expressed in average % dose per organ; value may range from 0.20 to 0.23; type: ADME, organism-based, Thyroid gland; conditions: in vivo
Rattus norvegicus [24] = organism: Rattus norvegicus; assay: Effect of specific activity of compound on biodistribution in rats heart 1 hr after injection at the dose of 6.25 mg value expressed in average % dose per organ; value may range from 0.30 to 0.36; type: ADME, organism-based; conditions: in vivo; how it was run: as §2
Rattus norvegicus [25] = organism: Rattus norvegicus; assay: Effect of specific activity of compound on biodistribution in rats liver 1 hr after injection at the dose of 6.25 mg value expressed in average % dose per organ; value may range from 16.5 to 17.2; type: ADME, organism-based; conditions: in vivo; how it was run: as §2
Rattus norvegicus [26] = assay: Biodistribution of I-125 labeled compound in rat brain to blood ratio, 2 min after intravenous injection, value expressed in % dose per gram ratio; type: ADME, organism-based; how it was run: as §1
Rattus norvegicus [27] = assay: Biodistribution of I-125 labeled compound in rat thyroid, 1 hr after intravenous injection. value expressed in average % dose per organ; value may range from 0.17 to 0.23; type: ADME, organism-based, Thyroid gland; conditions: in vivo
[28] = Biodistribution of [125I]- compound in a monkey spleen. 1 hr after intravenous injection. the value expressed in %dose/gram; conditions: simiiformes, in vivo
Rattus norvegicus [29] = organism: Rattus norvegicus; assay: Effect of specific activity of compound on biodistribution in rats thyroid 1 hr after injection at the dose of 0.25 mg value expressed in average % dose per organ; value may range from 0.17 to 0.19; type: ADME, organism-based, Thyroid gland; conditions: in vivo; how it was run: as §2
[30] = Biodistribution of […] compound in a monkey heart. 1 hr after intravenous injection. the value expressed in%dose/organ; type: ADME, organism-based; conditions: simiiformes, in vivo; how it was run: as §3
Rattus norvegicus [31] = organism: Rattus norvegicus; assay: Effect of specific activity of compound on biodistribution in rats lungs after injection at the dose of 0.025 mg value expressed in average % dose per organ; value may range from 12.0 to 14.5; type: ADME, organism-based, Lung; conditions: in vivo; how it was run: as §2

Average dose per organ (Rattus norvegicus [1]): 3.23%
Ratio (Rattus norvegicus [2]): 19.7%
Average dose per organ (Rattus norvegicus [3]): 4.5%
Average dose per organ (Rattus norvegicus [4]): 8.54%
Dose per organ [5]: 17.3%
fraction unbound [6]: 0.483
Average dose per organ (Rattus norvegicus [7]): 1.1%
Ratio (Rattus norvegicus [8]): 17.6%
Average dose per organ (Rattus norvegicus [9]): 2.21%
Dose/g [10]: 0.00491%
Average dose per organ (Rattus norvegicus [11]): 1.11%
Average dose per organ (Rattus norvegicus [12]): 1.8%
Average dose per organ (Rattus norvegicus [13]): 2.02%
Ratio (Rattus norvegicus [14]): 22.8%
Average dose per organ (Rattus norvegicus [15]): 0.1%
Ratio [16]: 17.5
Dose per organ [17]: 16.1%
Average dose per organ (Rattus norvegicus [18]): 0.61%
Dose/g [19]: 0.218%
Dose per organ [20]: 1.53%
Average dose per organ (Rattus norvegicus [21]): 0.38%
Average dose per organ (Rattus norvegicus [22]): 1%
Average dose per organ (Rattus norvegicus [23]): 0.22%
Average dose per organ (Rattus norvegicus [24]): 0.33%
Average dose per organ (Rattus norvegicus [25]): 16.7%
Ratio (Rattus norvegicus [26]): 7.35%
Average dose per organ (Rattus norvegicus [27]): 0.19%
Dose/g [28]: 0.267%
Average dose per organ (Rattus norvegicus [29]): 0.17%
Dose per organ [30]: 5.39%
Average dose per organ (Rattus norvegicus [31]): 12.8%
Structure (SMILES): Cc1cc(I)cc(CNCCCN(C)C)c1O
